We go through five compounds from PMC3731742 (Journal of biomolecular screening, 2011).

The target of data set [1] is SV40 large T antigen ATPase activity (Simian virus 40, UniProt P03070). As to the kind of experiment: SV40 TAg ATPase primary assay. It counts as biochemical. The note with it: 1% DMSO; for IC50: 1536-well, ADP Hunter, 1 mM ATP. In short, it runs like this: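 Purified TAg (10.8 ng/well, added from 14.4 ng/µL) in 100 mM Tris-HCl pH 7.4, 20 mM KCl, 6 mM MgCl2, 0.1 mg/mL BSA; control added before enzyme, preincubated 30 min ambient; 5 mM ATP stock added, 120 min ambient; 1.25 µL reaction. ADP Hunter fluorescence, ex/em 530/590 nm bottom read. % inhibition normalized to median enzyme control and high-dose control wells.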

The nature of data set [2]: Compound aggregation in steady-state ATP assays. It counts as physicochemical. The note with it: 20-μL steady-state ATP assay; previously observed in the laboratory.
The next data set relates to TAg. The settings on record: read-out: IC50 for MAL2-11B; ref 21 (Huryn et al.); cited from earlier work.
Data set [3] concerns Nuclear receptor ROR-gamma. The settings on record: PubChem; cited from earlier work.
Data set [4] relates to TAg-dependent DNA replication. The data set can be described thus: TAg-dependent DNA replication assay. It counts as biochemical, SV40. The note with it: HeLa cell lysate, radiolabelled nucleotides. In short, it runs like this: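 TAg recruits replication machinery from HeLa cell lysate to copy a reporter plasmid carrying the SV40 origin, incorporating trace radiolabelled nucleotides over time. Test compound added at 30, 100 and 300 µM.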

Data set [5] deals with Hydroxyprostaglandin dehydrogenase 15-(NAD) isoform 1. The note with it: PubChem; cited from earlier work.
The subject of data set [6] is Microtubule-associated protein tau. The settings on record: PubChem, tau aggregation; cited from earlier work.
Data set [7] has as its system Phosphopantetheinyl transferase. The settings on record: PubChem; cited from earlier work.
The subject of the next data set is SV40 virus. As to the kind of experiment: Cytoprotection assay with SV40 virus in BSC-40 cells. It counts as cell-based. The settings on record: 50 μM, BSC-40 cells + SV40, 120 h.
The test system of another data set is Aldehyde dehydrogenase 1. The settings on record: PubChem; cited from earlier work.
A further data set has as its system Mint1. The note with it: PubChem; cited from earlier work.
The test system of a further data set is BSC-40 cells. As to the kind of experiment: Cytotoxicity in BSC-40 cells. It counts as cell-based, African green monkey. The settings on record: cells + compound only, 5 days.

Values joined by “and” are separate entries in the source; they are usually repeats but may differ in a detail not shown here. Identical values can stand only once. Like-named read-outs stand apart in the source and are kept apart here.

Sequence of SV40 large T antigen ATPase activity (P03070 whole entry): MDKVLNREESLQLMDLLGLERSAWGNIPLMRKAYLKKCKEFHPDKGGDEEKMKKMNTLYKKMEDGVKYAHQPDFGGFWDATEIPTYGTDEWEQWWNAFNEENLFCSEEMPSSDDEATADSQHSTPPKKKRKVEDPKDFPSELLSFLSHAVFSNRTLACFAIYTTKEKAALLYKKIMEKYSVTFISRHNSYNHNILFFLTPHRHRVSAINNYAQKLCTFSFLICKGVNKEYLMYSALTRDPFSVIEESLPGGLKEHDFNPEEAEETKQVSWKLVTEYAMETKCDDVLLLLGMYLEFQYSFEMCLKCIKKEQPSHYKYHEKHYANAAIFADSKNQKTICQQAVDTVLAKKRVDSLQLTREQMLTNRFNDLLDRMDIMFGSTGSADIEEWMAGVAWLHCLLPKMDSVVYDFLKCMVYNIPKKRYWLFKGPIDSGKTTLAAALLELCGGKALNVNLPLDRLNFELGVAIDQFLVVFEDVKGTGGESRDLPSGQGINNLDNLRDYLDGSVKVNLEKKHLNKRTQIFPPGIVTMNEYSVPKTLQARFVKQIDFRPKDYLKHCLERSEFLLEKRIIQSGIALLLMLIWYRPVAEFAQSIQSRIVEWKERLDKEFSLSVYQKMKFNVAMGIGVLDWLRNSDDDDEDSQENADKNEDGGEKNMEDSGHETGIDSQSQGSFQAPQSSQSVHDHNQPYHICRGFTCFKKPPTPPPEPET

Turning to `CC1=C(C(=O)OCc2ccccc2)C(c2ccc(-c3ccccc3)cc2)NC(=O)N1CCCCCC(=O)O` (stereo not shown) [MAL2-11B, reference compound], the “inhibition of TAg activity” value in data set [1] (MAL2-11B at 100 μM final, average) was 80%. Moreover, the IC50 (in general, the midpoint of a concentration-inhibition curve) in [1] (read-out: IC50, inhibition of TAg ATPase activity in the primary assay) is 19.5 µM; with TAg, 50 µM. Also, in data set [2], the “final concentration at which compound aggregation was observed” value is more than 300 µM.
Take `ClC(Cl)(c1nnnn1-c1ccccc1)c1nnnn1-c1ccccc1` [SID 85281215]: the “identified as hit (inhibitor) against target” value (“identified as hit (inhibitor)” for short) in data set [3] was “Nuclear receptor ROR-gamma”; in data set [5] it was “Hydroxyprostaglandin dehydrogenase 15-(NAD) isoform 1”; in data set [6], “Microtubule-associated protein tau”; in [7], “Phosphopantetheinyl transferase”; in the data set with Aldehyde dehydrogenase 1 it was “Aldehyde dehydrogenase 1”; with Mint1 it was “Mint1”. In addition, in data set [4], the “effect on TAg-dependent DNA replication at 300 μM” value is reported as “DNA replication was absent”. Also, the “sustained cell viability in the cytoprotection assay” value with SV40 virus stood at 16%.
Take `Nc1nc2ccc(S(=O)(=O)N3CCCCC3)cc2s1` [SID 85281217]: the “identified as hit (inhibitor)” value in data set [5] was “Hydroxyprostaglandin dehydrogenase 15-(NAD) isoform 1”; in data set [6], “Microtubule-associated protein tau”; in data set [7] it was “Phosphopantetheinyl transferase”; in the data set on Aldehyde dehydrogenase 1, “Aldehyde dehydrogenase 1”; in the data set on Mint1 it was “Mint1”.
Regarding `Cc1cc(C)c2c(=O)n(CC(=O)Nc3cccc(Cl)c3C)sc2n1` [SID 85281218], the “identified as hit (inhibitor)” value is “Nuclear receptor ROR-gamma” in [3], “Microtubule-associated protein tau” in [6], “Phosphopantetheinyl transferase” in data set [7] and “Mint1” with Mint1.
As for `CC(C)(c1ccc(O)cc1)c1ccc(O)cc1` [SID 92277586, Bisphenol A], the “effect on TAg-dependent DNA replication at 100 μM” value in data set [4] (100 μM) is “some inhibition”. The “effect on TAg-dependent DNA replication at 300 μM” value in data set [4] is recorded as “complete inhibition”. The 50% inhibitory concentration (IC50) in data set [1] (IC50, inhibition of TAg ATPase activity in the primary assay) is 41 µM and 41.4 µM. In the data set with BSC-40 cells, the “TC50 (50% toxic concentration)” value came out at 7.94 µM.
